Activity calls are given as the source filed them. No cut-off for these calls is given here.
Key:
Tubulin (Homo sapiens) = Tubulin (Homo sapiens) (UniProt P68371+Q9H4B7+P0DPH7+P68366+Q13509+Q71U36+P04350+Q3ZCM7+P07437+P68363+Q9BQE3+Q6PEY2+Q13885+Q9BVA1+Q9BUF5); assay: Inhibition of tubulin (unknown origin) polymerization at 2 uM by immunoblot analysis; type: protein-complex assay
Summary of the method: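 Cell-based assay. Cells were treated with compound at 1.0 and 2.0 μM. Polymerized tubulin (pellet) was separated from unpolymerized tubulin (supernatant), and both fractions were immunoblotted with anti-tubulin antibody.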

U-251 = assay: Growth inhibition of human U251 cells incubated for 48 hrs by sulforhodamine B assay; type: functional; details: U-251, 48 h
Summary of the method: (§1)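 NCI-60 screen run per Rubinstein protocol. Sulforhodamine B optical density was read before and after 48 h exposure to compound or vehicle. The single-dose pass at 10⁻⁵ M reported percent growth relative to vehicle control and time-zero cell number. The five-dose follow-up used 10⁻⁴ to 10⁻⁸ M, giving GI₅₀ as the molar concentration causing 50% growth inhibition.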

UACC-257 = assay: Growth inhibition of human UACC257 cells incubated for 48 hrs by sulforhodamine B assay; type: functional; details: UACC-257, 48 h
Summary of the method: (§2)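 NCI-60 screen: cells were exposed for 48 h to compound or vehicle, and growth was read as sulforhodamine B optical density before and after exposure. In the single-dose test at 10⁻⁵ M, percent growth was taken relative to vehicle control and time-zero cell number. In the five-dose test (10⁻⁴ to 10⁻⁸ M), GI₅₀ was the molar concentration causing 50% growth inhibition.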

UO-31 = assay: Growth inhibition of human UO31 cells incubated for 48 hrs by sulforhodamine B assay; type: functional; details: UO-31, 48 h; summary of the method: as §1
786-0 = assay: Growth inhibition of human 786-0 cells incubated for 48 hrs by sulforhodamine B assay; type: functional; details: 786-0, 48 h
Summary of the method: (§3)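 NCI-60 five-dose study at 10⁻⁴, 10⁻⁵, 10⁻⁶, 10⁻⁷ and 10⁻⁸ M, 48 h incubation. Growth determined from sulforhodamine B optical density before and after exposure, relative to vehicle control and time-zero counts. GI₅₀ is the molar concentration giving 50% growth inhibition.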

EKVX = assay: Growth inhibition of human EKVX cells incubated for 48 hrs by sulforhodamine B assay; type: functional; summary of the method: as §2
PC-3 = assay: Growth inhibition of human PC3 cells incubated for 48 hrs by sulforhodamine B assay; type: functional; details: PC-3, 48 h; summary of the method: as §3
NCI-H322M = assay: Growth inhibition of human NCI-H322M cells incubated for 48 hrs by sulforhodamine B assay; type: functional; summary of the method: as §2
NCI-H460 = assay: Growth inhibition of human NCI-H460 cells incubated for 48 hrs by sulforhodamine B assay; type: functional; details: NCI-H460, 48 h; summary of the method: as §2
OVCAR-5 = assay: Growth inhibition of human OVCAR5 cells incubated for 48 hrs by sulforhodamine B assay; type: functional; details: OVCAR-5, 48 h; summary of the method: as §2
BT-549 = assay: Growth inhibition of human BT549 cells incubated for 48 hrs by sulforhodamine B assay; type: functional; details: BT-549, 48 h; summary of the method: as §2
SN12C = assay: Growth inhibition of human SN12C cells incubated for 48 hrs by sulforhodamine B assay; type: functional; summary of the method: as §2
Malme-3M = assay: Growth inhibition of human MALME-3M cells incubated for 48 hrs by sulforhodamine B assay; type: functional; summary of the method: as §2
SK-MEL-28 = assay: Growth inhibition of human SK-MEL-28 cells incubated for 48 hrs by sulforhodamine B assay; type: functional; details: SK-MEL-28, 48 h; summary of the method: as §3
OVCAR-8 = assay: Growth inhibition of human OVCAR8 cells incubated for 48 hrs by sulforhodamine B assay; type: functional; details: OVCAR-8, 48 h; summary of the method: as §2
SF-268 = assay: Growth inhibition of human SF268 cells incubated for 48 hrs by sulforhodamine B assay; type: functional; details: SF-268, 48 h; summary of the method: as §3
SW-620 = assay: Growth inhibition of human SW620 cells incubated for 48 hrs by sulforhodamine B assay; type: functional; details: SW-620, 48 h; summary of the method: as §1
UACC-62 = assay: Growth inhibition of human UACC62 cells incubated for 48 hrs by sulforhodamine B assay; type: functional; details: UACC-62, 48 h; summary of the method: as §1
SNB-75 = assay: Growth inhibition of human SNB75 cells incubated for 48 hrs by sulforhodamine B assay; type: functional; details: SNB-75, 48 h; summary of the method: as §1
RPMI-8226 = assay: Growth inhibition of human RPMI8226 cells incubated for 48 hrs by sulforhodamine B assay; type: functional; details: RPMI-8226, 48 h; summary of the method: as §3
T47D = assay: Growth inhibition of human T47D cells incubated for 48 hrs by sulforhodamine B assay; type: functional; summary of the method: as §2
NCI-H226 = assay: Growth inhibition of human NCI-H226 cells incubated for 48 hrs by sulforhodamine B assay; type: functional; details: NCI-H226, 48 h; summary of the method: as §2
SNB-19 = assay: Growth inhibition of human SNB19 cells incubated for 48 hrs by sulforhodamine B assay; type: functional; details: SNB-19, 48 h; summary of the method: as §1
SF-295 = assay: Growth inhibition of human SF295 cells incubated for 48 hrs by sulforhodamine B assay; type: functional; details: SF-295, 48 h; summary of the method: as §3
K562 = assay: Growth inhibition of human K562 cells incubated for 48 hrs by sulforhodamine B assay; type: functional; details: K562, 48 h; summary of the method: as §3
TK-10 = assay: Growth inhibition of human TK10 cells incubated for 48 hrs by sulforhodamine B assay; type: functional; details: TK-10, 48 h; summary of the method: as §2
SR = assay: Growth inhibition of human SR cells incubated for 48 hrs by sulforhodamine B assay; type: functional; summary of the method: as §1
CAKI-1 = assay: Growth inhibition of human Caki1 cells incubated for 48 hrs by sulforhodamine B assay; type: functional; details: CAKI-1, 48 h; summary of the method: as §2
SK-MEL-5 = assay: Growth inhibition of human SK-MEL-5 cells at 10 uM after 48 hrs by sulforhodamine B assay relative to control; type: functional; details: SK-MEL-5, 48 h, values are per cent of control
Summary of the method: (§4)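 NCI-60 single-dose screen. Cells exposed to 10⁻⁵ M or to vehicle for 48 h. Growth measured by sulforhodamine B optical density before and after exposure. Reported as percent growth relative to vehicle control and to time-zero cell number; negative values indicate cell kill.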

A498 = assay: Growth inhibition of human A498 cells incubated for 48 hrs by sulforhodamine B assay; type: functional; details: A498, 48 h; summary of the method: as §3
SF-539 = assay: Growth inhibition of human SF539 cells at 10 uM after 48 hrs by sulforhodamine B assay relative to control; type: functional; details: SF-539, 48 h, values are per cent of control; summary of the method: as §4

SMILES | inhibition (Tubulin (Homo sapiens)) | GI50 (U-251) [µM] | GI50 (UO-31) [µM] | GI50 (786-0) [µM] | GI50 (PC-3) [µM] | GI50 (SK-MEL-28) [µM] | GI50 (SF-268) [µM] | GI50 (SW-620) [µM] | GI50 (UACC-62) [µM] | GI50 (SNB-75) [µM] | GI50 (RPMI-8226) [µM] | GI50 (SNB-19) [µM] | GI50 (SF-295) [µM] | GI50 (K562) [µM] | GI50 (SR) [µM] | growth, % of control at 10 µM (SK-MEL-5) [%] | further results
COc1ccc(/C(=C/c2ccc3ccccc3c2)c2nnn[nH]2)cc1OC | inactive | 4.46 | 5.59 | 5.72 | 2.36 | 8.07 | 6.55 | 1.36 | 0.86 | 2.51 | 4.02 | 7.84 | 1.51 | 0.67 | 2.23 | 23.5 | GI50 (UACC-257): 56.6 µM; GI50 (EKVX): 18.2 µM; GI50 (NCI-H322M): 6.88 µM; GI50 (NCI-H460): 2.81 µM; GI50 (OVCAR-5): 6.08 µM; GI50 (BT-549): 10.9 µM; GI50 (SN12C): 9.97 µM; GI50 (Malme-3M): 3.08 µM; GI50 (OVCAR-8): 7.1 µM; GI50 (T47D): 28.2 µM; GI50 (NCI-H226): > 100 µM; GI50 (TK-10): 18.5 µM; GI50 (CAKI-1): 2.24 µM
COc1ccc(/C=C(/c2cc(OC)c(OC)c(OC)c2)c2nnn[nH]2)cc1O | Active | < 0.01 | < 0.01 | < 0.01 | < 0.01 | < 0.01 | < 0.01 | < 0.01 | < 0.01 | < 0.01 | < 0.01 | < 0.01 | 5.28 | < 0.01 | < 0.01 | -54 | GI50 (A498): < 0.01 µM; growth, % of control at 10 µM (SF-539): -1.97%

Source: ChEMBL document CHEMBL4371053, “A novel tetrazole analogue of resveratrol is a potent anticancer agent” (Bioorg Med Chem Lett, 2019)
